# Laboratory results from ChEMBL document CHEMBL3875163, “Novel urea and bis-urea primaquine derivatives with hydroxyphenyl or halogenphenyl substituents: Synthesis and biological evaluation” (Eur J Med Chem, 2016).
# Tests used:
# Staphylococcus aureus [1] = assay: Antibacterial activity against methicillin sensitive Staphylococcus aureus ATCC 25213 after 18 hrs by serial microdilution broth assay; format: functional; conditions: ATCC 25213, 18 h
# Outline: (§1)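 Broth microdilution MIC per EUCAST for aerobic bacteria in Mueller-Hinton broth, serial dilution 1000 to 0.78125 µg/ml from 10 mg/ml DMSO stocks. Inoculum from trypticase soy broth cultures (18 h, 37 °C), set to 0.5 McFarland in PBS pH 7.4, diluted 1:10. 18 h aerobic incubation at 35 °C in dark, then TTC 0.5 mg/ml for 3 h, HCl-isopropanol, A490. MIC = lowest concentration giving 50% inhibition versus untreated; duplicates.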
# Staphylococcus aureus [2] = assay: Antibacterial activity against methicillin resistant Staphylococcus aureus MFBF 10679 after 18 hrs by serial microdilution broth assay; format: functional; conditions: MFBF 10679, 18 h
# Outline: (§2)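 EUCAST-based broth microdilution in Mueller-Hinton broth. Glycerol stock cultures grown in trypticase soy broth 18 h at 37 °C; inoculum in PBS pH 7.4 at 0.5 McFarland, diluted 1:10 in broth. Compounds from DMSO stocks, 1000 to 0.78125 µg/ml; 18 h aerobic, 35 °C, dark. TTC 0.5 mg/ml added, 3 h, then HCl/isopropanol, A490. MIC = lowest concentration giving 50% inhibition vs untreated; duplicates, averaged.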
# Staphylococcus aureus [3] = assay: Antibacterial activity against methicillin sensitive Staphylococcus aureus ATCC 25923 after 18 hrs by serial microdilution broth assay; format: functional; conditions: ATCC 25923, 18 h; outline: as §2
# Bacillus cereus = assay: Antibacterial activity against Bacillus cereus ATCC 11778 after 18 hrs by serial microdilution broth assay; format: functional; conditions: ATCC 11778, 18 h; outline: as §1
# Pseudomonas aeruginosa [4] = assay: Antibacterial activity against Pseudomonas aeruginosa ATCC 9027 after 18 hrs by serial microdilution broth assay; format: functional; conditions: ATCC 9027, 18 h; outline: as §2
# Staphylococcus aureus [5] = assay: Antibacterial activity against Staphylococcus aureus ATCC 6538 after 18 hrs by serial microdilution broth assay; format: functional; conditions: ATCC 6538, 18 h; outline: as §1
# Pseudomonas aeruginosa [6] = assay: Antibacterial activity against multi-drug resistant Pseudomonas aeruginosa MFBF after 18 hrs by serial microdilution broth assay; format: functional; outline: as §2
# Enterococcus faecalis [7] = assay: Antibacterial activity against vancomycin resistant Enterococcus faecalis MFBF 11419 after 18 hrs by serial microdilution broth assay; format: functional; conditions: MFBF 11419, 18 h; outline: as §2
# Escherichia coli = assay: Antibacterial activity against Escherichia coli ATCC 10535 after 18 hrs by serial microdilution broth assay; format: functional; conditions: ATCC 10535, 18 h; outline: as §1
# Pseudomonas aeruginosa [8] = assay: Antibacterial activity against Pseudomonas aeruginosa ATCC 27853 after 18 hrs by serial microdilution broth assay; format: functional; conditions: ATCC 27853, 18 h; outline: as §1
# Bacillus pumilus = assay: Antibacterial activity against Bacillus pumilus NCTC 8241 after 18 hrs by serial microdilution broth assay; format: functional; conditions: NCTC 8241, 18 h; outline: as §1
# Bacillus spizizenii = assay: Antibacterial activity against Bacillus subtilis ATCC 6633 after 18 hrs by serial microdilution broth assay; format: functional; conditions: ATCC 6633, 18 h; outline: as §1
# Enterococcus faecalis [9] = assay: Antibacterial activity against vancomycin susceptible Enterococcus faecalis ATCC 29212 after 18 hrs by serial microdilution broth assay; format: functional; conditions: ATCC 29212, 18 h; outline: as §1
# Staphylococcus aureus [10] = assay: Antibacterial activity against methicillin resistant Staphylococcus aureus MFBF 10682 after 18 hrs by serial microdilution broth assay; format: functional; conditions: MFBF 10682, 18 h; outline: as §2
# [11] = Antioxidant activity assessed as DPPH radical scavenging activity at 100 uM after 60 mins relative to control; format: functional
# Outline: (§3)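 Compound in DMSO added to DPPH in absolute ethanol, 0.1 mM final; absorbance at 517 nm after 20 and 60 min at room temperature. At least triplicate.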
# [12] = Inhibition of soybean LOX assessed as reduction in conversion of sodium linoleate to 13-hydroperoxylinoleic acid; parameters: species or system Glycine max
# Outline: (§4)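 Soybean lipoxygenase incubated at room temperature with sodium linoleate (0.1 mM) and test compound (DMSO stocks); formation of 13-hydroperoxylinoleic acid read at 234 nm. Single-point screening at 1 × 10^-4 M; IC50 from several concentrations. At least triplicate.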
# [13] = Antioxidant activity assessed as DPPH radical scavenging activity at 100 uM after 20 mins relative to control; format: functional; outline: as §3
# Glycine max = assay: Inhibition of soybean LOX assessed as reduction in conversion of sodium linoleate to 13-hydroperoxylinoleic acid at 1 x 10^-4 M relative to control; outline: as §4
# [14] = Antioxidant activity assessed as inhibition of AAPH-induced linoleic acid lipid peroxidation at 1 x 10^-4 M by UV-absorbance method relative to control; format: functional
# Outline: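 Linoleic acid peroxidation: 16 mM sodium linoleate dispersion in 0.05 M phosphate buffer pH 7.4 at 37 °C under air, initiated by AAPH (40 mM solution); compound at 1 × 10^-4 M; oxidation followed at 234 nm. At least triplicate.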
# [15] = Growth inhibition of human SW620 cells after 72 hrs by MTT assay; format: functional, cell-based; conditions: SW-620, 72 h
# Outline: (§5)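 Modified NCI DTP protocol: cells in DMEM with 10% FBS, 2 mM glutamine, antibiotics, 37 °C, 5% CO2; seeded 1 × 10^4 to 3 × 10^4 cells/ml on day 0, exposed to five 10-fold dilutions (10^-8 to 10^-4 M) for 72 h; solvent control. MTT read-out; quadruplicate points in three experiments; IC50 by linear regression of growth percentages bracketing 50%.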
# [16] = Growth inhibition of human MIAPaCa2 cells after 72 hrs by MTT assay; format: functional, cell-based; conditions: MIA PaCa-2, 72 h
# [17] = Growth inhibition of human CEM cells after 72 hrs by MTT assay; format: functional, cell-based; conditions: CCRF-CEM
# [18] = Growth inhibition of human NCI-H460 cells after 72 hrs by MTT assay; format: functional, cell-based; conditions: NCI-H460, 72 h; outline: as §5
# [19] = Growth inhibition of human HeLa cells after 72 hrs by MTT assay; format: functional, cell-based
# [20] = Growth inhibition of human Molt4/C8 cells after 72 hrs by MTT assay; format: functional, cell-based; conditions: MOLT-4, 72 h
# [21] = Growth inhibition of human MCF7 cells after 72 hrs by MTT assay; format: functional, cell-based; conditions: MCF7, 72 h; outline: as §5
# [22] = Growth inhibition of mouse L1210 cells after 72 hrs by MTT assay; format: functional, cell-based; conditions: L1210, 72 h
Structure (SMILES),Activity [11] [%],Activity [13] [%],inhibition (Glycine max) [%],inhibition [14] [%],IC50 [15] [µM],IC50 [16] [µM],IC50 [17] [µM],IC50 [18] [µM],IC50 [19] [µM],IC50 [20] [µM],IC50 [21] [nM],IC50 [22] [µM],also measured
CN(C)[C@@H]1C(O)=C(C(N)=O)C(=O)[C@@]2(O)C(O)=C3C(=O)c4c(O)cccc4[C@@](C)(O)[C@H]3C[C@@H]12 [TETRACYCLINE],–,–,–,–,–,–,–,–,–,–,–,–,MIC50 (Staphylococcus aureus [1]): 0.156 µg/mL; MIC50 (Staphylococcus aureus [2]): 0.312 µg/mL; MIC50 (Staphylococcus aureus [3]): 0.312 µg/mL; MIC50 (Bacillus cereus): 0.312 µg/mL; MIC50 (Pseudomonas aeruginosa [4]): 3 µg/mL; MIC50 (Staphylococcus aureus [5]): 0.15 µg/mL; MIC50 (Pseudomonas aeruginosa [6]): > 128 µg/mL; MIC50 (Enterococcus faecalis [7]): > 128 µg/mL; MIC50 (Escherichia coli): 2.5 µg/mL; MIC50 (Pseudomonas aeruginosa [8]): 3 µg/mL; MIC50 (Bacillus pumilus): 0.156 µg/mL; MIC50 (Bacillus spizizenii): 0.312 µg/mL; MIC50 (Enterococcus faecalis [9]): 0.312 µg/mL; MIC50 (Staphylococcus aureus [10]): 0.312 µg/mL
CC(Cc1ccc(O)c(O)c1)C(C)Cc1ccc(O)c(O)c1 (stereo not given) [NORDIHYDROGUAIARETIC ACID],97,83,83,–,–,–,–,–,–,–,–,–,IC50 [12]: 4.5 µM
COc1cc(NC(C)CCCNC(=O)Nc2cccc(C(F)(F)F)c2)c2ncccc2c1 (stereo not given),47.7,31.3,48.3,71.8,22,17,19,21,14,20,3300,9.2,–
Cc1c(C)c2c(c(C)c1O)CCC(C)(C(=O)O)O2 (stereo not given),–,–,–,76,–,–,–,–,–,–,–,–,–
COc1cc(NC(C)CCCNC(=O)NNC(=O)Nc2cc(C(F)(F)F)cc(C(F)(F)F)c2)c2ncccc2c1 (stereo not given),88,86.8,33.9,39.9,16,20,13,18,17,22,2400,18,–
COc1cc(NC(C)CCCNC(=O)NNC(=O)Nc2cccc(O)c2)c2ncccc2c1 (stereo not given),100,96.5,41.6,52.2,17,129,143,> 100,180,85,1100,160,–
COc1cc(NC(C)CCCNC(=O)NNC(=O)Nc2cccc(C(F)(F)F)c2)c2ncccc2c1 (stereo not given),91.2,98.3,51.4,52.6,21,5.6,6.9,20,4.9,36,190,4,–
COc1cc(NC(C)CCCNC(=O)NNC(=O)Nc2ccc(O)cc2)c2ncccc2c1 (stereo not given),100,99.3,33.4,61.9,> 100,142,111,> 100,85,104,2600,95,–
COc1cc(NC(C)CCCNC(=O)Nc2cccc(F)c2)c2ncccc2c1 (stereo not given),26,–,44.6,74.3,27,22,21,24,18,23,18000,19,–
